ChEMBL document CHEMBL4610036, “Discovery of small molecule antagonists of chemokine receptor CXCR6 that arrest tumor growth in SK-HEP-1 mouse xenografts as a model of hepatocellular carcinoma” (Bioorg Med Chem Lett, 2020)
Calls of active or inactive are those of the source. The rule behind the calls is not given here.

Key:
[1] = target: T1, C-X-C chemokine receptor type 6 (Homo sapiens, UniProt O00574); assay: Antagonist activity at Prolink-tagged human CXCR6 receptor assessed as inhibition of CXCL16-induced beta-arrestin recruitment by DiscoveRx cell based assay
Target sequence in this assay (O00574 whole entry): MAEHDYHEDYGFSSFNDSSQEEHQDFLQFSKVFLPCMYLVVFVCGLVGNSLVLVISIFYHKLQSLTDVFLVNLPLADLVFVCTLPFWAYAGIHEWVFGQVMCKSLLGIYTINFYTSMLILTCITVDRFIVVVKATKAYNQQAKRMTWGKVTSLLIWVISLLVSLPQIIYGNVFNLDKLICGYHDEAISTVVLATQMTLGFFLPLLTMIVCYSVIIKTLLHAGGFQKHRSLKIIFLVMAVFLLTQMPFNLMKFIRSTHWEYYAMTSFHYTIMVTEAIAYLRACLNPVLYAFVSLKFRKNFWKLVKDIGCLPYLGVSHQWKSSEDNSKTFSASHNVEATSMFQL

[2] = target: T1, C-X-C chemokine receptor type 6; assay: Antagonist activity at Prolink-tagged human CXCR6 receptor assessed as inhibition of CXCL16-induced beta-arrestin recruitment by DiscoveRx cell based assay relative to control; design: concentration or dose not given beside the values
Method in brief: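 CXCR6 β-arrestin cells in assay media without G418/hygromycin, 800 cells/well, grown overnight at 37 °C; compounds added acoustically (DMSO ≤0.3%), then 20 nM CXCL16 (final) for 90 min at 37 °C. PathHunter luminescence read. Normalized between CXCL16-alone and no-ligand wells; four-parameter fit with Hill slope fixed at 1; at least two runs on different days, averaged pIC50 ± SD.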
Target sequence in this assay (O00574 whole entry, looked up): as the sequence (O00574 whole entry) above

[3] = target: T1, C-X-C chemokine receptor type 6; assay: Antagonist activity at Prolink-tagged human CXCR6 receptor assessed as inhibition of forskolin-induced cAMP accumulation by DiscoveRx cell based assay; assay type: functional
Method in brief: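 Lance Ultra TR-FRET cAMP assay in CXCR6 β-arrestin cells, 500 cells/well in OptiMEM/2% FBS, grown overnight. Compound added, then forskolin (2.5 mM stock) in HBSS/HEPES/BSA/RO-20-1724 with or without 20 nM CXCL16, 30 min at room temperature. Eu-cAMP tracer and ULight anti-cAMP antibody added, read after 30 min. Curve fit with Hill slope 1; ≥2 independent runs.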
Target sequence in this assay (O00574 whole entry): as above

[4] = target: T1, C-X-C chemokine receptor type 6; assay: Antagonist activity at Prolink-tagged human CXCR6 receptor assessed as inhibition of forskolin-induced cAMP accumulation by DiscoveRx cell based assay relative to control; assay type: functional; design: concentration or dose not given beside the values
Method in brief: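 CXCR6 β-arrestin cells in OptiMEM with 2% FBS, 500 cells/well, grown overnight; compounds added, then forskolin with 20 nM CXCL16 (stock concentrations) in HBSS/HEPES/BSA with RO-20-1724, 30 min at room temperature. cAMP read by LANCE Ultra TR-FRET after a further 30 min. Hill slope fixed at 1; at least two runs on different days, averaged pIC50 ± SD.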
Target sequence in this assay (O00574 whole entry, looked up): as the sequence (O00574 whole entry) above

Row | SMILES | IC50 [1] [µM] | inhibition [2] | IC50 [3] [µM] | inhibition [4] | inhibition ([2]; concentration not given here) [%] | inhibition ([4]; concentration not given here) [%]
1 | COc1ccc(CN2[C@@H]3CCC[C@H]2C[C@H](NC(=O)c2cc(OC)c(OC)c(OC)c2)C3)cc1 | > 50 | inactive | > 50 | inactive | – | –
2 | COc1cc(C(=O)N[C@@H]2C[C@H]3CCC[C@@H](C2)N3Cc2nc3ccccc3o2)cc(OC)c1OC | 6.9 | – | > 50 | – | 83 | 26
3 | COc1cc(C(=O)N[C@@H]2C[C@H]3CCC[C@@H](C2)N3Cc2ccc3ccccc3c2)cc(OC)c1OC | 3.4 | – | 47.3 | – | 94 | 30
4 | COc1ccc(C(=O)N[C@@H]2C[C@H]3CCC[C@@H](C2)N3CC(=O)Nc2ccc(Cl)cc2)cc1OC | > 40 | inactive | > 40 | inactive | – | –
5 | COc1cc(C(=O)N[C@@H]2C[C@H]3CCC[C@@H](C2)N3CC(=O)Nc2cccc(C)c2)cc(OC)c1OC | 1.8 | – | 17.9 | – | 102 | 92
6 | COc1cccc(CN2[C@@H]3CCC[C@H]2C[C@H](NC(=O)c2cc(OC)c(OC)c(OC)c2)C3)c1 | > 50 | inactive | > 50 | inactive | – | –
7 | COc1cc(C(=O)N[C@@H]2C[C@H]3CCC[C@@H](C2)N3CC(=O)Nc2ccc(C)cc2)cc(OC)c1OC | 9.5 | – | > 40 | inactive | 100 | –
8 | COc1ccc(C(=O)N[C@@H]2C[C@H]3CCC[C@@H](C2)N3CC(=O)Nc2ccc(Cl)cc2)cc1 | > 40 | inactive | 5.9 | – | – | 94
9 | COc1cc(C(=O)N[C@@H]2C[C@H]3CCC[C@@H](C2)N3CC(=O)Nc2c(C)cccc2C)cc(OC)c1OC | > 40 | inactive | > 40 | inactive | – | –
10 | COc1cc(C(=O)N[C@@H]2C[C@H]3CCC[C@@H](C2)N3Cc2nc3c(F)cccc3s2)cc(OC)c1OC | 0.11 | – | 1.9 | – | 103 | 105
11 | COc1cc(C(=O)N[C@@H]2C[C@H]3CCC[C@@H](C2)N3CC(=O)Nc2ccccc2)cc(OC)c1OC | 5.8 | – | 30.6 | – | 65 | 86
12 | CCOC(=O)c1ccccc1NC(=O)CN1[C@@H]2CCC[C@H]1C[C@H](NC(=O)c1cc(OC)c(OC)c(OC)c1)C2 | 1.6 | – | 6.9 | – | 79 | 96
13 | COc1cc(C(=O)N[C@@H]2C[C@H]3CCC[C@@H](C2)N3Cc2cc3ccccc3[nH]2)cc(OC)c1OC | 23.7 | – | > 50 | inactive | 64 | –
14 | COc1ccccc1CN1[C@@H]2CCC[C@H]1C[C@H](NC(=O)c1cc(OC)c(OC)c(OC)c1)C2 | > 50 | inactive | > 50 | inactive | – | –
15 | COc1cc(C(=O)N[C@@H]2C[C@H]3CCC[C@@H](C2)N3CC(=O)Nc2cccc(Br)c2)cc(OC)c1OC | 0.35 | – | 3.8 | – | 104 | 92
16 | COc1cc(C(=O)N[C@@H]2C[C@H]3CCC[C@@H](C2)N3Cc2nc3ccc(Cl)cc3s2)cc(OC)c1OC | 0.27 | – | 14 | – | 103 | 83
17 | COc1cc(C(=O)N[C@@H]2C[C@H]3CCC[C@@H](C2)N3Cc2cccc(Cl)c2)cc(OC)c1OC | 9.5 | – | 14.8 | – | 97 | 100
18 | COc1cc(C(=O)N[C@@H]2C[C@H]3CCC[C@@H](C2)N3CC(=O)Nc2ccccc2F)cc(OC)c1OC | 0.62 | – | 6.5 | – | 103 | 99
